“And” between values parts separate entries of the source, which are not always exact repeats. Identical values can stand only once.
Test system: U2OS
Test: Multiplex assay against U2OS
Format: toxicity, cell-based
Settings: human
Procedure, shortened: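 At seeding, live cells were stained with Hoechst33342, BioTracker Green Microtubule Cytoskeleton Dye, MitoTracker Red and Annexin V Alexa Fluor 680. After compound addition they were imaged on a CQ1 microscope at 37°C and 5% CO2, and CellPathfinder machine-learning gating sorted them into Hoechst high-intensity objects or normal cells, with normal cells further split into healthy, pyknosed or fragmented nuclei and pyknosed cells into mitotic or apoptotic. Tubulin, mitochondrial-mass and membrane-permeability phenotypes are given as per cents of cells with healthy nuclei.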

[1] = 12 h, 1 µM, compound concentration 1 uM
[2] = 12 h, 10 µM, compound concentration 10 uM
[3] = 24 h, 1 µM, compound concentration 1 uM
[4] = 24 h, 10 µM, compound concentration 10 uM
[5] = 48 h, 1 µM, compound concentration 1 uM
[6] = 48 h, 10 µM, compound concentration 10 uM

Cc1cc(C)cc(C(=O)NOCCCCCC(=O)NO)c1
Population Apoptotic (%) [1]: 33.33% and 45.83%
Population Fragmented Nuclei (%) [1]: 2.19% and 1.16%
Population Healthy Nuclei (%) [1]: 82.02% and 84.97%
Population Hoechst High Intensity Objects (%) [1]: 0%
Population Membrane Permeable-Phenotype (%) [1]: 0.53% and 4.08%
Population Mitochondria Different-Phenotype (%) [1]: 0.27% and 4.08%
Population Mitotic Cells (%) [1]: 66.67% and 54.17%
Population Normal (%) [1]: 100%
Population Pyknosed Nuclei (%) [1]: 15.79% and 13.87%
Population Tubulin-Different-Phenotype (%) [1]: 0.8% and 1.36%
Total Cell Count [1]: 456 and 173
Population Apoptotic (%) [2]: 27.78% and 30.23%
Population Fragmented Nuclei (%) [2]: 2.46% and 2.56%
Population Healthy Nuclei (%) [2]: 79.85% and 69.87%
Population Hoechst High Intensity Objects (%) [2]: 0%
Population Membrane Permeable-Phenotype (%) [2]: 1.23% and 4.59%
Population Mitochondria Different-Phenotype (%) [2]: 0.31% and 9.17%
Population Mitotic Cells (%) [2]: 72.22% and 69.77%
Population Normal (%) [2]: 100%
Population Pyknosed Nuclei (%) [2]: 17.69% and 27.56%
Population Tubulin-Different-Phenotype (%) [2]: 2.46% and 1.83%
Total Cell Count [2]: 407 and 156
Population Apoptotic (%) [3]: 42.11% and 38.46%
Population Fragmented Nuclei (%) [3]: 5.65% and 5.61%
Population Healthy Nuclei (%) [3]: 59.88% and 61.22%
Population Hoechst High Intensity Objects (%) [3]: 0%
Population Membrane Permeable-Phenotype (%) [3]: 0.67% and 1.67%
Population Mitochondria Different-Phenotype (%) [3]: 0.34% and 5%
Population Mitotic Cells (%) [3]: 57.89% and 61.54%
Population Normal (%) [3]: 100%
Population Pyknosed Nuclei (%) [3]: 34.48% and 33.16%
Population Tubulin-Different-Phenotype (%) [3]: 3.37% and 1.67%
Total Cell Count [3]: 496 and 196
Population Apoptotic (%) [4]: 36.05% and 42.86%
Population Fragmented Nuclei (%) [4]: 8.75% and 10%
Population Healthy Nuclei (%) [4]: 30.26% and 41.88%
Population Hoechst High Intensity Objects (%) [4]: 0%
Population Membrane Permeable-Phenotype (%) [4]: 0.78% and 10.45%
Population Mitochondria Different-Phenotype (%) [4]: 0% and 4.48%
Population Mitotic Cells (%) [4]: 63.95% and 57.14%
Population Normal (%) [4]: 100%
Population Pyknosed Nuclei (%) [4]: 60.99% and 48.12%
Population Tubulin-Different-Phenotype (%) [4]: 3.12% and 11.94%
Total Cell Count [4]: 423 and 160
Population Apoptotic (%) [5]: 77.2% and 80.52%
Population Fragmented Nuclei (%) [5]: 9.29% and 8.45%
Population Healthy Nuclei (%) [5]: 55.56% and 55.4%
Population Hoechst High Intensity Objects (%) [5]: 0.18% and 0%
Population Membrane Permeable-Phenotype (%) [5]: 4.92% and 7.63%
Population Mitochondria Different-Phenotype (%) [5]: 0.66% and 5.93%
Population Mitotic Cells (%) [5]: 22.8% and 19.48%
Population Normal (%) [5]: 99.82% and 100%
Population Pyknosed Nuclei (%) [5]: 35.15% and 36.15%
Population Tubulin-Different-Phenotype (%) [5]: 6.89% and 8.47%
Total Cell Count [5]: 550 and 213
Population Apoptotic (%) [6]: 79.12% and 92.94%
Population Fragmented Nuclei (%) [6]: 3.39% and 4.58%
Population Healthy Nuclei (%) [6]: 31.59% and 39.87%
Population Hoechst High Intensity Objects (%) [6]: 0%
Population Membrane Permeable-Phenotype (%) [6]: 15.7% and 31.15%
Population Mitochondria Different-Phenotype (%) [6]: 0.83% and 3.28%
Population Mitotic Cells (%) [6]: 20.88% and 7.06%
Population Normal (%) [6]: 100%
Population Pyknosed Nuclei (%) [6]: 65.01% and 55.56%
Population Tubulin-Different-Phenotype (%) [6]: 44.63% and 32.79%
Total Cell Count [6]: 383 and 153

From ChEMBL document CHEMBL5724801, “EUbOPEN Chemogenomics Library - Multiplex” (2024)
